# Data as given in ChEMBL document CHEMBL1255566, “Rigid analogues of the α2-adrenergic blocker atipamezole: small changes, big consequences” (J Med Chem, 2010).
# Columns and labels:
# Mus musculus [1] = test: Increase of normetanephrine level in NMRI mouse cortex at 10 mg/kg, ip after 1 hr microwave irradiation; assay type: functional; details: route intraperitoneal
# Method in brief: (§1)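 Single intraperitoneal dose; mice were killed by head-focused microwave irradiation 1 h later. Frontal cortex normetanephrine, an extracellular noradrenaline metabolite, was measured and expressed as increase relative to control animals, giving dose-response data across 0.16 to 10 mg/kg.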
# [2] = target: T1, Alpha-2A adrenergic receptor (Homo sapiens, UniProt P08913); test: Displacement of [3H]-RX821002 from human adrenergic alpha2A receptor expressed in rat C6 cells after 120 mins by liquid scintillation counting; assay type: cell-based
# T1 sequence (P08913 whole entry): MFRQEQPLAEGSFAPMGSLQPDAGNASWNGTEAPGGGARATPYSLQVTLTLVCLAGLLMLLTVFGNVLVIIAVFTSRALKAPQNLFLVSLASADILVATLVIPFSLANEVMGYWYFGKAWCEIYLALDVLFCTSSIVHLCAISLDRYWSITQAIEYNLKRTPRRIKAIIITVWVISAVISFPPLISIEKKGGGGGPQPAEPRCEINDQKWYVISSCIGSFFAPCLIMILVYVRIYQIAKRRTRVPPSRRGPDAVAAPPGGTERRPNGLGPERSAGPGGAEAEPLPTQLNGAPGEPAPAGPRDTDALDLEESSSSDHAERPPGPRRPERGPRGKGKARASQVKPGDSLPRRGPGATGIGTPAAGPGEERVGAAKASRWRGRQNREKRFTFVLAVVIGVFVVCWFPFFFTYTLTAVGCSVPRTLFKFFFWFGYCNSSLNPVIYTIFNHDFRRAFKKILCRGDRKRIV
# Method in brief: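 Competition binding at human α2A receptors expressed in C6 glial cells. Affinity values are means ± SEM of at least two experiments, each in duplicate.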
# Mus musculus [3] = test: Antihypothermic activity in ip dosed NMRI mouse assessed as inhibition of guanabenz-induced hypothermia administered 5 mins before guanabenz challenge measured after 25 mins; assay type: functional
# Method in brief: (§2)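 Mice got the compound by intraperitoneal injection or oral gavage before guanabenz challenge, and reversal of guanabenz-induced hypothermia was scored. Five animals were tested per dose. ED50 is the dose giving an inhibitory effect in 50% of guanabenz-treated animals, with 95% confidence limits.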
# Mus musculus [4] = test: Antihypothermic activity in po dosed NMRI mouse assessed as inhibition of guanabenz-induced hypothermia administered 35 mins before guanabenz challenge measured after 25 mins; assay type: functional; method in brief: as §2
# Mus musculus [5] = test: Ratio of ED50 for santihypothermic activity in po dosed NMRI mouse to ED50 for antihypothermic activity in ip dosed NMRI mouse; assay type: functional
# Method in brief: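 Guanabenz-induced hypothermia in mice, five animals per dose. ED50 (the dose inhibiting hypothermia in 50% of guanabenz-treated animals) was obtained after oral gavage and after intraperitoneal injection, and the ratio po/ip was then calculated.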
# [6] = target: T2, Alpha-2B adrenergic receptor (Homo sapiens, UniProt P18089); test: Displacement of [3H]-RX821002 from human adrenergic alpha2B receptor expressed in rat C6 cells after 120 mins by liquid scintillation counting; assay type: cell-based
# T2 sequence (P18089 whole entry): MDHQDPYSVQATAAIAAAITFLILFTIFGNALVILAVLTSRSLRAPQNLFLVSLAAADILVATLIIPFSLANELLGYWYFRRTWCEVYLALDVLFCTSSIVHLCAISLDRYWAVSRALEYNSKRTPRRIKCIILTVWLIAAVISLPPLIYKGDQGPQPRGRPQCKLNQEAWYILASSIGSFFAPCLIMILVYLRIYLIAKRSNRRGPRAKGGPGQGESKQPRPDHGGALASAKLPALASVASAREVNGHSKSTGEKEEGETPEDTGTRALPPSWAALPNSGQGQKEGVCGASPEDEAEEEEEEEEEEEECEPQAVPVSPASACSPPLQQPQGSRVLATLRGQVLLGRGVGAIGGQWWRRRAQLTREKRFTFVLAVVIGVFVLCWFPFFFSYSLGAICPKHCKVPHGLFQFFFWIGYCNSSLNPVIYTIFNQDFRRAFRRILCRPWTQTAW
# [7] = target: T3, Alpha-2A adrenergic receptor (Homo sapiens) (UniProt P08913); test: Antagonist activity at human adrenergic alpha2A receptor expressed in CHO cells assessed as inhibition of adrenaline-induced [35S]GTPgammaS binding after 30 mins by scintillation counting; assay type: functional, cell-based
# T3 sequence (whole entry): T1 sequence (P08913 whole entry)
# Method in brief: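 Inhibition of adrenaline-stimulated [35S]GTPγS binding in CHO cells expressing human α2A receptors. Compounds were also run alone to check for any stimulation of [35S]GTPγS binding. Antagonist potency is reported as pKB, taken as the potency that inhibits 50% of adrenaline-induced binding.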
# [8] = target: T4, Alpha-1B adrenergic receptor (Homo sapiens, UniProt P35368); test: Displacement of [3H]-prazosin from human adrenergic alpha-1b receptor expressed in CHO cells after 120 mins by liquid scintillation counting; assay type: cell-based
# T4 sequence (P35368 whole entry): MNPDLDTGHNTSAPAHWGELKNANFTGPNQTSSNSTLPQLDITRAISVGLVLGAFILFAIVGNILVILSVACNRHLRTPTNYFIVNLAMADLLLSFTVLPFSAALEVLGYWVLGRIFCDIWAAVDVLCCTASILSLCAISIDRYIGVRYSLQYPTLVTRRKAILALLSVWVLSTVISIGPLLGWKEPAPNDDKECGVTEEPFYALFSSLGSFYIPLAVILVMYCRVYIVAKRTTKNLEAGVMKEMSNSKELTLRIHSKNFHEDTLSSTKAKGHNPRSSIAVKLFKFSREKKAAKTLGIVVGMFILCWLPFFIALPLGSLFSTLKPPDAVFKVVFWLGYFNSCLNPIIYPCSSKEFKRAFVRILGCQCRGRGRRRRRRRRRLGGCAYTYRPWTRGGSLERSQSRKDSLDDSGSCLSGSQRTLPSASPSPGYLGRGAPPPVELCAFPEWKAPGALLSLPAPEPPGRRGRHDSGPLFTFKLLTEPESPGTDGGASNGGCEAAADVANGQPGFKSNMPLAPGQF
# Method in brief: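 Competition binding at human α1b receptors stably expressed in CHO cells. Affinity values are means ± SEM of at least two experiments, each in duplicate.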
# [9] = target: T5, Alpha-2C adrenergic receptor (Homo sapiens, UniProt P18825); test: Displacement of [3H]-RX821002 from human adrenergic Alpha-2C receptor expressed in rat C6 cells after 120 mins by liquid scintillation counting; assay type: cell-based
# T5 sequence (P18825 whole entry): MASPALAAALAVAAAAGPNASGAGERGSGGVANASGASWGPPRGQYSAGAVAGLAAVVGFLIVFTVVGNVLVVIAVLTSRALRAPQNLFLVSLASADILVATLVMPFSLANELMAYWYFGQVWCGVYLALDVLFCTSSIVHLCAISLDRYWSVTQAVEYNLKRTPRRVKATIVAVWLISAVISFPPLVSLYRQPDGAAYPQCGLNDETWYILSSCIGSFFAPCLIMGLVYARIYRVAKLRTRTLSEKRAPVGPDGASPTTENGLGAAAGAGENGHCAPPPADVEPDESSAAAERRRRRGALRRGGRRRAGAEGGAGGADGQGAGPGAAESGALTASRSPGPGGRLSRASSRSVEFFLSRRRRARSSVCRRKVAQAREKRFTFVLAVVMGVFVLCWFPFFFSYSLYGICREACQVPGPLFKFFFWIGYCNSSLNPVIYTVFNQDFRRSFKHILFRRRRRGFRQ
# Rattus norvegicus [10] = test: Cardiotoxicity in pithed Sprague-Dawley rat assessed as increase of diastolic pressure at 2.5 ug/kg, iv in presence of prazosin; assay type: toxicity, organism-based; details: in vivo, 0.0025 mg/kg
# Rattus norvegicus [11] = test: Cardiotoxicity in anesthetized Sprague-Dawley rat assessed as increase of diastolic pressure at up to 0.16 ug/kg, iv; assay type: toxicity, organism-based; details: in vivo, 0.00016 mg/kg
# Rattus norvegicus [12] = test: Cardiotoxicity in pithed Sprague-Dawley rat assessed as increase of diastolic pressure at > 0.63 ug/kg, iv; assay type: toxicity, organism-based; details: in vivo, 0.00063 mg/kg
# Rattus norvegicus [13] = test: Cardiotoxicity in anesthetized Sprague-Dawley rat assessed as increase of diastolic pressure at 10 ug/kg, iv; assay type: toxicity, organism-based; details: in vivo, 0.01 mg/kg
# Rattus norvegicus [14] = test: Cardiotoxicity in pithed Sprague-Dawley rat assessed as increase of diastolic pressure at 2.5 ug/kg, iv in presence of rauwolscine; assay type: toxicity, organism-based; details: in vivo, 0.0025 mg/kg
# Mus musculus [15] = test: Increase of normetanephrine level in NMRI mouse cortex at 0.16 to 10 mg/kg, ip after 1 hr microwave irradiation; assay type: functional; details: dose mg/kg 0.16-10; route intraperitoneal; method in brief: as §1
# Mus musculus [16] = test: Increase of normetanephrine level in ip dosed NMRI mouse cortex after 1 hr microwave irradiation; assay type: functional, organism-based; method in brief: as §1
# [17] = Mus musculus, NMRI, ip, read-out: ED50
# [18] = Mus musculus, NMRI, po, read-out: ED50
Compound,Activity (Mus musculus [1]) [%],Ki [2] [nM],ED50 (Mus musculus [3]; [17]) [mg/kg],ED50 (Mus musculus [4]; [18]) [mg/kg],Ratio ED50 (Mus musculus [5]),Ki [6] [nM],pKb [7],Ki [8] [nM],Ki [9] [nM],Activity (Rattus norvegicus [10]),ED50 (Mus musculus [3]) [mg/kg],Activity (Rattus norvegicus [11]),Activity (Rattus norvegicus [12]),ED50 (Mus musculus [4]) [mg/kg],Activity (Rattus norvegicus [13]) [mmHg],Activity (Rattus norvegicus [14]),Activity (Mus musculus [15]) [%],Activity (Mus musculus [16])
CCC1(c2c[nH]cn2)Cc2ccc(F)cc2C1 (configuration not stated) [FIPAMEZOLE],247,7.24,0.47,1.87,4,6.76,7.84,2090,13.8,–,–,–,–,–,–,–,–,–
CNCCCN1c2ccccc2CCc2ccccc21 [DESIPRAMINE],223,–,–,–,–,–,–,–,–,–,–,–,–,–,–,–,–,–
C[C@H]1[C@@H]2c3ccccc3C[C@]12c1c[nH]cn1,–,0.174,0.06,0.19,3.2,0.204,9.67,33.1,0.295,–,–,–,–,–,–,–,–,–
CCC1(c2c[nH]cn2)Cc2ccccc2C1 [ATIPAMEZOLE],258,–,0.19,1.95,10.3,–,8.05,–,–,–,–,–,–,–,–,–,–,–
"C[C@]12CC1(c1c[nH]cn1)Cc1ccccc12 (single isomer, unassigned)",–,0.447,0.06,0.66,11,0.912,8.66,39.8,2.82,–,–,–,–,–,–,–,–,–
c1ccc2c(c1)C[C@]1(c3cnc[nH]3)C[C@H]21 (stereo in doubt; (+)-1),–,0.0794,–,–,3.5,0.275,–,3.55,0.263,Toxic,0.02,Non-toxic,Toxic,0.07,26,Non-toxic,3096,–
CC[C@H]1c2ccccc2[C@H]2C[C@]21c1c[nH]cn1 (relative stereo),–,0.513,0.03,0.04,1.3,1.62,8.91,40.7,1.26,–,–,–,–,–,–,–,–,–
CCC[C@H]1c2ccccc2[C@H]2C[C@]21c1c[nH]cn1 (relative stereo),–,0.851,0.1,0.12,1.2,2.29,8.7,8.91,1.48,–,–,–,–,–,–,–,–,–
c1ccc2c(c1)C[C@]1(c3c[nH]cn3)C[C@H]21 (stereo in doubt; (+)-1),–,–,–,–,–,–,9.64,–,–,–,–,–,–,–,–,–,–,Dose-dependent effect
